From publication PMC8159897 (Angewandte Chemie (International ed. in English), 2021)

Columns and labels:
[1] = Critical micelle concentration; type: physicochemical; conditions: self-assembly / aggregation (Figures S2, S16)
Golgi of HeLa cells = assay: Golgi accumulation; type: cell-based; conditions: pS1 10 μM, from 1 minute to 8 minutes of incubation
Method in brief: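 HeLa cells first transfected 24 h with CellLight Golgi-RFP to mark the Golgi. They were then given the NBD-labelled thiophosphopeptide test compound at 10 μM and imaged live by confocal microscopy 1, 4 and 8 min after addition. Golgi-localised green (NBD) fluorescence was compared with the red Golgi-RFP signal, and the RFP stain was checked for bleed-through into the green channel.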

[2] = test system: alkaline phosphatase (ALP); conditions: incubated with ALP (0.1 U/mL) for about 16 minutes (Figure S15)

| Structure (SMILES) | critical micelle concentration (CMC) [1] | enhancement of fluorescence intensity at the Golgi (Golgi of HeLa cells) | conversion ratio to dephosphorylated product [2] |
| --- | --- | --- | --- |
| O=C(CCNc1ccc([N+](=O)[O-])c2nonc12)N[C@H](Cc1ccccc1)C(=O)N[C@H](Cc1ccccc1)C(=O)NCCSP(=O)(O)O [pS1] | 6.0 µM | about 7 times | – |
| O=C(Cc1ccc2ccccc2c1)N[C@H](Cc1ccccc1)C(=O)N[C@H](Cc1ccccc1)C(=O)NCCSP(=O)(O)O [pS2] | 9.5 µM | – | nearly fully converted |
